The record followed here is ChEMBL document CHEMBL1141691, “Synthesis and antibacterial activity of the C-7 side chain of 3-aminoquinazolinediones” (Bioorg Med Chem Lett, 2008).

A short description of test [1]: Inhibition of Escherichia coli DNA gyrase.
In a further test the test system is Streptococcus pyogenes. Kind of test: Antibacterial activity against Streptococcus pyogenes C203 by microbroth dilution susceptibility assay. In kind it is functional. Summed up: (§1)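 MIC determined by standard broth microdilution following CLSI (formerly NCCLS) guidelines. Value is the lowest concentration inhibiting bacterial growth.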
A general note: Dilution methods test growth across graded concentrations, often in twofold steps.

The next test has as its system Staphylococcus aureus. Kind of test: Antibacterial activity against Staphylococcus aureus 29213 by microbroth dilution susceptibility assay. In kind it is functional. The procedure, abridged: as §1
For another test, the system named is Enterococcus faecalis. Kind of test: Antibacterial activity against Enterococcus faecalis MGH-2 by microbroth dilution susceptibility assay. It is filed as functional. The procedure, abridged: as §1
The test system of test [2] is Escherichia coli. Kind of test: Antibacterial activity against TolC knock-out Escherichia coli by microbroth dilution susceptibility assay. In kind it is functional. The procedure, abridged:
as §1

In test [3] the test system is Escherichia coli. Kind of test: Antibacterial activity against wild-type Escherichia coli MC4100 by microbroth dilution susceptibility assay. It is filed as functional. Summed up: as §1

One may read the IC50 as the concentration that gives 50% inhibition. Read a high IC50 as a need for much substance. What is called MIC is the lowest concentration found to suppress growth.

Converted amounts (≈) assume the structure as drawn.

On to `Cc1c(N2CCCC2)c(F)cc2c(=O)n(N)c(=O)n(C3CC3)c12`, for which half-maximal inhibition in test [1] (IC50) required 1900 nM. Moreover, the MIC worked out at 1 µg/mL (≈ 3.14 µM) against Streptococcus pyogenes; 1 µg/mL (≈ 3.14 µM) against Staphylococcus aureus; 2 µg/mL (≈ 6.28 µM) in the test with Enterococcus faecalis; 0.13 µg/mL (≈ 0.408 µM) in the test with Escherichia coli [2]; 16 µg/mL (≈ 50.3 µM) in the test with Escherichia coli [3].
Consider `Cc1c(N2CC[C@H]([C@@H](C)N)C2)c(F)cc2c(=O)n(N)c(=O)n(C3CC3)c12`, for which the IC50 in test [1] stood at 800 nM. The MIC in the test on Streptococcus pyogenes was 0.25 µg/mL (≈ 0.692 µM); with Staphylococcus aureus it was 1 µg/mL (≈ 2.77 µM); in the test on Enterococcus faecalis, 0.25 µg/mL (≈ 0.692 µM); against Escherichia coli [2], 0.13 µg/mL (≈ 0.36 µM); against Escherichia coli [3], 2 µg/mL (≈ 5.53 µM).
Compound `Cc1c(N2CCCCC2)c(F)cc2c(=O)n(N)c(=O)n(C3CC3)c12` returned an IC50 in test [1] of 6300 nM. Besides, the MIC against Streptococcus pyogenes is 4 µg/mL (≈ 12 µM); against Staphylococcus aureus, 4 µg/mL (≈ 12 µM); against Enterococcus faecalis, 4 µg/mL (≈ 12 µM); against Escherichia coli [2] it was 0.25 µg/mL (≈ 0.752 µM); in the test on Escherichia coli [3] it was greater than 64 µg/mL.
Consider `Cc1c(N2CC[C@@H]([C@@H](C)N)C2)c(F)cc2c(=O)n(N)c(=O)n(C3CC3)c12`, for which half-maximal inhibition in test [1] (IC50) required 300 nM. Further, the minimum inhibitory concentration (MIC) against Streptococcus pyogenes is 0.06 µg/mL (≈ 0.166 µM); with Staphylococcus aureus it was 0.5 µg/mL (≈ 1.38 µM); against Enterococcus faecalis it was 0.5 µg/mL (≈ 1.38 µM); in the test with Escherichia coli [2], 0.13 µg/mL (≈ 0.36 µM); against Escherichia coli [3], 2 µg/mL (≈ 5.53 µM).
As for `Cc1c(N2CCC(C(C)(C)N)C2)c(F)cc2c(=O)n(N)c(=O)n(C3CC3)c12` (stereo unspecified), the IC50 in test [1] is 1600 nM. The MIC in the test on Streptococcus pyogenes turned out to be 0.125 µg/mL (≈ 0.333 µM); with Staphylococcus aureus, 1 µg/mL (≈ 2.66 µM); with Enterococcus faecalis, 2 µg/mL (≈ 5.33 µM); with Escherichia coli [2], 0.25 µg/mL (≈ 0.666 µM); against Escherichia coli [3], 16 µg/mL (≈ 42.6 µM).
The compound `Cc1c(N2CCC(N)C2)c(F)cc2c(=O)n(N)c(=O)n(C3CC3)c12` (stereo unspecified) returned a half-inhibitory concentration (IC50) in test [1] of 200 nM. The MIC in the test with Streptococcus pyogenes was 1 µg/mL (≈ 3 µM); in the test on Staphylococcus aureus it was 8 µg/mL (≈ 24 µM); against Enterococcus faecalis, 8 µg/mL (≈ 24 µM); against Escherichia coli [2] it was 0.25 µg/mL (≈ 0.75 µM); with Escherichia coli [3], 1 µg/mL (≈ 3 µM).
In the case of `Cc1c(N2CC[C@H]([C@H](C)N)C2)c(F)cc2c(=O)n(N)c(=O)n(C3CC3)c12`, the IC50 in test [1] was 600 nM. Also, the MIC against Streptococcus pyogenes came out at 0.5 µg/mL (≈ 1.38 µM); against Staphylococcus aureus, 2 µg/mL (≈ 5.53 µM); in the test with Enterococcus faecalis, 2 µg/mL (≈ 5.53 µM); against Escherichia coli [2] it was 0.13 µg/mL (≈ 0.36 µM); against Escherichia coli [3], 4 µg/mL (≈ 11.1 µM).
In turn, `CCN[C@@H](C)[C@@H]1CCN(c2c(F)cc3c(=O)n(N)c(=O)n(C4CC4)c3c2C)C1` displayed an IC50 in test [1] of 900 nM. The MIC against Streptococcus pyogenes is 0.13 µg/mL (≈ 0.334 µM); in the test with Staphylococcus aureus, 0.5 µg/mL (≈ 1.28 µM); against Enterococcus faecalis, 0.25 µg/mL (≈ 0.642 µM); in the test with Escherichia coli [2], 0.13 µg/mL (≈ 0.334 µM); in the test with Escherichia coli [3], 8 µg/mL (≈ 20.5 µM).
Take `Cc1c(N2CCNCC2)c(F)cc2c(=O)n(N)c(=O)n(C3CC3)c12`: in test [1], the IC50 came out at 3100 nM. Besides, the minimum inhibitory concentration (MIC) amounted to 4 µg/mL (≈ 12 µM) in the test on Streptococcus pyogenes; 32 µg/mL (≈ 96 µM) in the test on Staphylococcus aureus; 32 µg/mL (≈ 96 µM) against Enterococcus faecalis; 1 µg/mL (≈ 3 µM) in the test on Escherichia coli [2]; 4 µg/mL (≈ 12 µM) in the test on Escherichia coli [3].
For `CN[C@@H](C)[C@@H]1CCN(c2c(F)cc3c(=O)n(N)c(=O)n(C4CC4)c3c2C)C1`, in test [1], the IC50 amounted to 200 nM. Moreover, the MIC in the test with Streptococcus pyogenes is 0.015 µg/mL (≈ 0.04 µM); in the test with Staphylococcus aureus it was 0.5 µg/mL (≈ 1.33 µM); against Enterococcus faecalis, 0.13 µg/mL (≈ 0.346 µM); in the test with Escherichia coli [2], 0.03 µg/mL (≈ 0.0799 µM); in the test with Escherichia coli [3] it was 4 µg/mL (≈ 10.7 µM).
For `CCC(N)C1CCN(c2c(F)cc3c(=O)n(N)c(=O)n(C4CC4)c3c2C)C1` (stereo unspecified), 400 nM corresponded to half-maximal inhibition in test [1] (IC50). Also, the MIC against Streptococcus pyogenes came to 0.03 µg/mL (≈ 0.0799 µM); in the test on Staphylococcus aureus, 0.5 µg/mL (≈ 1.33 µM); in the test with Enterococcus faecalis, 0.25 µg/mL (≈ 0.666 µM); with Escherichia coli [2], 0.13 µg/mL (≈ 0.346 µM); against Escherichia coli [3] it was 8 µg/mL (≈ 21.3 µM).
`O=C(O)c1cn(C2CC2)c2cc(N3CCNCC3)c(F)cc2c1=O` [CIPROFLOXACIN]: the MIC with Streptococcus pyogenes came out at 2 µg/mL (≈ 6.04 µM); with Staphylococcus aureus, 0.5 µg/mL (≈ 1.51 µM); against Enterococcus faecalis it was 0.4 µg/mL (≈ 1.21 µM).
As for `Cc1c(N2CCC(C(C)N)C2)c(F)cc2c(=O)n(N)c(=O)n(C3CC3)c12` (stereo unspecified), in test [1], the IC50 worked out at 600 nM. For the same compound, the minimal inhibitory concentration (MIC) in the test with Streptococcus pyogenes was found to be 0.03 µg/mL (≈ 0.083 µM); in the test with Staphylococcus aureus it was 0.5 µg/mL (≈ 1.38 µM); in the test on Enterococcus faecalis, 1 µg/mL (≈ 2.77 µM); against Escherichia coli [2], 0.25 µg/mL (≈ 0.692 µM); against Escherichia coli [3], 4 µg/mL (≈ 11.1 µM).
Regarding `Cc1c(N2CCC(CCN)C2)c(F)cc2c(=O)n(N)c(=O)n(C3CC3)c12` (stereo unspecified), the IC50 in test [1] is 1200 nM. Also, the MIC in the test with Streptococcus pyogenes turned out to be 0.125 µg/mL (≈ 0.346 µM); against Staphylococcus aureus, 4 µg/mL (≈ 11.1 µM); in the test with Enterococcus faecalis, 4 µg/mL (≈ 11.1 µM); with Escherichia coli [2], 0.5 µg/mL (≈ 1.38 µM); with Escherichia coli [3] it was 16 µg/mL (≈ 44.3 µM).
`Cc1c(N2CC[C@@H]([C@H](C)N)C2)c(F)cc2c(=O)n(N)c(=O)n(C3CC3)c12` yielded an IC50 in test [1] of 200 nM. In addition, the MIC against Streptococcus pyogenes was found to be 0.015 µg/mL (≈ 0.0415 µM); against Staphylococcus aureus, 0.13 µg/mL (≈ 0.36 µM); with Enterococcus faecalis, 0.06 µg/mL (≈ 0.166 µM); in the test with Escherichia coli [2], 0.03 µg/mL (≈ 0.083 µM); with Escherichia coli [3] it was 0.5 µg/mL (≈ 1.38 µM).
The compound `Cc1c(N2CCC(C(N)c3ccccc3)C2)c(F)cc2c(=O)n(N)c(=O)n(C3CC3)c12` (stereo unspecified) displayed a 50% inhibitory concentration (IC50) in test [1] of 260 nM. The MIC against Streptococcus pyogenes turned out to be 0.03 µg/mL (≈ 0.0708 µM); in the test on Staphylococcus aureus, 0.13 µg/mL (≈ 0.307 µM); against Enterococcus faecalis, 0.25 µg/mL (≈ 0.59 µM); against Escherichia coli [2] it was 0.06 µg/mL (≈ 0.142 µM); against Escherichia coli [3], 4 µg/mL (≈ 9.45 µM).
`Cc1c(N2CCC(CN)C2)c(F)cc2c(=O)n(N)c(=O)n(C3CC3)c12` (stereo unspecified) showed an IC50 in test [1] of 400 nM. Besides, the MIC is 0.06 µg/mL (≈ 0.173 µM) with Streptococcus pyogenes; 0.5 µg/mL (≈ 1.44 µM) against Staphylococcus aureus; 0.5 µg/mL (≈ 1.44 µM) in the test on Enterococcus faecalis; 0.13 µg/mL (≈ 0.374 µM) in the test on Escherichia coli [2]; 2 µg/mL (≈ 5.76 µM) with Escherichia coli [3].
`Cc1c(N2CCC(C3(N)CC3)C2)c(F)cc2c(=O)n(N)c(=O)n(C3CC3)c12` (stereo unspecified) showed an IC50 in test [1] of 800 nM. Besides, the MIC with Streptococcus pyogenes came out at 0.03 µg/mL (≈ 0.0803 µM); with Staphylococcus aureus it was 0.25 µg/mL (≈ 0.669 µM); in the test on Enterococcus faecalis, 0.13 µg/mL (≈ 0.348 µM); with Escherichia coli [2], 0.03 µg/mL (≈ 0.0803 µM); against Escherichia coli [3], 2 µg/mL (≈ 5.36 µM).
For the compound `Cc1c(N2CCC2)c(F)cc2c(=O)n(N)c(=O)n(C3CC3)c12`, the IC50 in test [1] was found to be 12500 nM. For the same compound, the MIC was 64 µg/mL (≈ 210 µM) against Streptococcus pyogenes; 32 µg/mL (≈ 105 µM) against Staphylococcus aureus; 64 µg/mL (≈ 210 µM) against Enterococcus faecalis; 2 µg/mL (≈ 6.57 µM) in the test with Escherichia coli [2]; greater than 64 µg/mL in the test with Escherichia coli [3].
